Test results published in ChEMBL document CHEMBL4414574, “Structure-Based Discovery and Development of a Series of Potent and Selective Bromodomain and Extra-Terminal Protein Inhibitors” (J Med Chem, 2019).
The source made the active and inactive calls. The rule behind the calls is not given here.

Legend:
MM1.S = assay: Antiproliferative activity against human MM1S cells after 72 hrs by CCK8 or SRB assay; assay type: functional, cell-based
In short: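 IC50 against MM.1S cell proliferation was taken as the mean of three independent experiments, each run in triplicate, reported with SEM.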

[1] = biological target: T1, Bromodomain-containing protein 4 (Homo sapiens, UniProt O60885); assay: Displacement of 5-FITC labelled (+)-JQ1 from His6-tagged human BRD4 bromodomain 1 expressed in Escherichia coli BL21(DE3) )-codon plus-RIL cells incubated for 4 hrs in dark condition by fluorescence anisotropy binding assay
Hep 3B2 = assay: Antiproliferative activity against human Hep3B cells after 72 hrs by CCK8 or SRB assay; assay type: functional, cell-based
NCI-H1299 = assay: Antiproliferative activity against human NCI-H1299 cells after 72 hrs by CCK8 or SRB assay; assay type: functional, cell-based
A549 = assay: Antiproliferative activity against human A549 cells after 72 hrs by CCK8 or SRB assay; assay type: functional, cell-based
NCI-H522 = assay: Antiproliferative activity against human NCI-H522 cells after 72 hrs by CCK8 or SRB assay; assay type: functional, cell-based
HuTu80 = assay: Antiproliferative activity against human HuTu 80 cells after 72 hrs by CCK8 or SRB assay; assay type: functional, cell-based
SK-OV-3 = assay: Antiproliferative activity against human SKOV3 cells after 72 hrs by CCK8 or SRB assay; assay type: functional, cell-based
MDA-MB-436 = assay: Antiproliferative activity against human MDA-MB-436 cells after 72 hrs by CCK8 or SRB assay; assay type: functional, cell-based
BT-549 = assay: Antiproliferative activity against human BT549 cells after 72 hrs by CCK8 or SRB assay; assay type: functional, cell-based
RKO = assay: Antiproliferative activity against human RKO cells after 72 hrs by CCK8 or SRB assay; assay type: functional, cell-based
HT-29 = assay: Antiproliferative activity against human HT-29 cells after 72 hrs by CCK8 or SRB assay; assay type: functional, cell-based
Homo sapiens = organism: Homo sapiens; assay: Antiproliferative activity against human TY82 cells after 72 hrs by CCK8 or SRB assay; assay type: functional, cell-based
MDA-MB-468 = assay: Antiproliferative activity against human MDA-MB-468 cells after 72 hrs by CCK8 or SRB assay; assay type: functional, cell-based
AGS = assay: Antiproliferative activity against human AGS cells after 72 hrs by CCK8 or SRB assay; assay type: functional, cell-based
SW-620 = assay: Antiproliferative activity against human SW620 cells after 72 hrs by CCK8 or SRB assay; assay type: functional, cell-based
MV4-11 = assay: Antiproliferative activity against human MV4-11 cells after 72 hrs by CCK8 or SRB assay; assay type: functional, cell-based
KG-1 = assay: Antiproliferative activity against human KG1 cells after 72 hrs by CCK8 or SRB assay; assay type: functional, cell-based
[2] = biological target: Histone acetyltransferase p300 (Homo sapiens) (UniProt Q09472); assay: Inhibition of EP300 (unknown origin) at 1 uM
In short: (§1)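 Bromodomain binding panel (32 bromodomains) screened at 1 μM; primary binding read-out reported as percent of control, lower values meaning stronger binding.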

[3] = biological target: T1, Bromodomain-containing protein 4; assay: Inhibition of BRD4 bromodomain 1 (unknown origin)
In short: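 BRD4 BD1 (His6-tagged, E. coli BL21(DE3)-expressed, Ni-NTA purified) at 10 nM with 5 nM FITC-labelled (+)-JQ1 tracer; 50 mM HEPES pH 7.4, 150 mM NaCl, 0.5 mM CHAPS, DMSO 2‰ final; graded inhibitor; 4 h dark equilibration at room temperature; fluorescence anisotropy read (ex 485/em 530 nm). IC50 from two independent experiments in duplicate, mean ± SEM.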

[4] = biological target: Bromodomain-containing protein 2 (Homo sapiens) (UniProt P25440); assay: Inhibition of BRD2 bromodomain 1 (unknown origin)
[5] = biological target: Bromodomain-containing protein 2 (Homo sapiens) (UniProt P25440); assay: Inhibition of BRD2 bromodomain 2 (unknown origin); in short: as §1
[6] = biological target: T1, Bromodomain-containing protein 4; assay: Inhibition of BRD4 bromodomain 2 (unknown origin)
[7] = Half life in ICR mouse at 10 mg/kg, po administered via gavage measured after 0.25 to 24 hrs by UPLC/MS analysis; assay type: ADME, organism-based; settings: in vivo
In short: (§2)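 Male ICR mice dosed orally in 1% DMSO/0.5% HPMC vehicle; plasma or brain drug levels used to derive Tmax, Cmax, AUC0-t, AUC0-inf and T1/2.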

[8] = AUC (0 to t) in ICR mouse at 10 mg/kg, po administered via gavage measured after 0.25 to 24 hrs by UPLC/MS analysis; assay type: ADME, organism-based; design: time 0.25-24 hr, dose 10 mg/kg, route oral; settings: in vivo
In short: (§3)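 Male ICR mice were dosed orally in 1% DMSO/0.5% HPMC vehicle. Plasma (and brain, where stated) concentrations gave Tmax, Cmax, T1/2, AUC0-t and AUC0-inf.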

[9] = AUC (0 to infinity) in ICR mouse at 10 mg/kg, po administered via gavage measured after 0.25 to 24 hrs by UPLC/MS analysis; assay type: ADME, organism-based; design: dose 10 mg/kg, route oral, time infinity; settings: in vivo; in short: as §3
[10] = Cmax in ICR mouse at 10 mg/kg, po administered via gavage measured after 0.25 to 24 hrs by UPLC/MS analysis; assay type: ADME, organism-based; design: dose 10 mg/kg, route oral; settings: in vivo; in short: as §2
[11] = Tmax in ICR mouse at 10 mg/kg, po administered via gavage measured after 0.25 to 24 hrs by UPLC/MS analysis; assay type: ADME, organism-based; settings: in vivo
In short: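 Male ICR mice dosed orally (3, 10 or 100 mg/kg, per line) in 1% DMSO/0.5% HPMC vehicle; plasma drug levels measured.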

Histone acetyltransferase p300 (Homo sapiens), sequence (Q09472 whole entry): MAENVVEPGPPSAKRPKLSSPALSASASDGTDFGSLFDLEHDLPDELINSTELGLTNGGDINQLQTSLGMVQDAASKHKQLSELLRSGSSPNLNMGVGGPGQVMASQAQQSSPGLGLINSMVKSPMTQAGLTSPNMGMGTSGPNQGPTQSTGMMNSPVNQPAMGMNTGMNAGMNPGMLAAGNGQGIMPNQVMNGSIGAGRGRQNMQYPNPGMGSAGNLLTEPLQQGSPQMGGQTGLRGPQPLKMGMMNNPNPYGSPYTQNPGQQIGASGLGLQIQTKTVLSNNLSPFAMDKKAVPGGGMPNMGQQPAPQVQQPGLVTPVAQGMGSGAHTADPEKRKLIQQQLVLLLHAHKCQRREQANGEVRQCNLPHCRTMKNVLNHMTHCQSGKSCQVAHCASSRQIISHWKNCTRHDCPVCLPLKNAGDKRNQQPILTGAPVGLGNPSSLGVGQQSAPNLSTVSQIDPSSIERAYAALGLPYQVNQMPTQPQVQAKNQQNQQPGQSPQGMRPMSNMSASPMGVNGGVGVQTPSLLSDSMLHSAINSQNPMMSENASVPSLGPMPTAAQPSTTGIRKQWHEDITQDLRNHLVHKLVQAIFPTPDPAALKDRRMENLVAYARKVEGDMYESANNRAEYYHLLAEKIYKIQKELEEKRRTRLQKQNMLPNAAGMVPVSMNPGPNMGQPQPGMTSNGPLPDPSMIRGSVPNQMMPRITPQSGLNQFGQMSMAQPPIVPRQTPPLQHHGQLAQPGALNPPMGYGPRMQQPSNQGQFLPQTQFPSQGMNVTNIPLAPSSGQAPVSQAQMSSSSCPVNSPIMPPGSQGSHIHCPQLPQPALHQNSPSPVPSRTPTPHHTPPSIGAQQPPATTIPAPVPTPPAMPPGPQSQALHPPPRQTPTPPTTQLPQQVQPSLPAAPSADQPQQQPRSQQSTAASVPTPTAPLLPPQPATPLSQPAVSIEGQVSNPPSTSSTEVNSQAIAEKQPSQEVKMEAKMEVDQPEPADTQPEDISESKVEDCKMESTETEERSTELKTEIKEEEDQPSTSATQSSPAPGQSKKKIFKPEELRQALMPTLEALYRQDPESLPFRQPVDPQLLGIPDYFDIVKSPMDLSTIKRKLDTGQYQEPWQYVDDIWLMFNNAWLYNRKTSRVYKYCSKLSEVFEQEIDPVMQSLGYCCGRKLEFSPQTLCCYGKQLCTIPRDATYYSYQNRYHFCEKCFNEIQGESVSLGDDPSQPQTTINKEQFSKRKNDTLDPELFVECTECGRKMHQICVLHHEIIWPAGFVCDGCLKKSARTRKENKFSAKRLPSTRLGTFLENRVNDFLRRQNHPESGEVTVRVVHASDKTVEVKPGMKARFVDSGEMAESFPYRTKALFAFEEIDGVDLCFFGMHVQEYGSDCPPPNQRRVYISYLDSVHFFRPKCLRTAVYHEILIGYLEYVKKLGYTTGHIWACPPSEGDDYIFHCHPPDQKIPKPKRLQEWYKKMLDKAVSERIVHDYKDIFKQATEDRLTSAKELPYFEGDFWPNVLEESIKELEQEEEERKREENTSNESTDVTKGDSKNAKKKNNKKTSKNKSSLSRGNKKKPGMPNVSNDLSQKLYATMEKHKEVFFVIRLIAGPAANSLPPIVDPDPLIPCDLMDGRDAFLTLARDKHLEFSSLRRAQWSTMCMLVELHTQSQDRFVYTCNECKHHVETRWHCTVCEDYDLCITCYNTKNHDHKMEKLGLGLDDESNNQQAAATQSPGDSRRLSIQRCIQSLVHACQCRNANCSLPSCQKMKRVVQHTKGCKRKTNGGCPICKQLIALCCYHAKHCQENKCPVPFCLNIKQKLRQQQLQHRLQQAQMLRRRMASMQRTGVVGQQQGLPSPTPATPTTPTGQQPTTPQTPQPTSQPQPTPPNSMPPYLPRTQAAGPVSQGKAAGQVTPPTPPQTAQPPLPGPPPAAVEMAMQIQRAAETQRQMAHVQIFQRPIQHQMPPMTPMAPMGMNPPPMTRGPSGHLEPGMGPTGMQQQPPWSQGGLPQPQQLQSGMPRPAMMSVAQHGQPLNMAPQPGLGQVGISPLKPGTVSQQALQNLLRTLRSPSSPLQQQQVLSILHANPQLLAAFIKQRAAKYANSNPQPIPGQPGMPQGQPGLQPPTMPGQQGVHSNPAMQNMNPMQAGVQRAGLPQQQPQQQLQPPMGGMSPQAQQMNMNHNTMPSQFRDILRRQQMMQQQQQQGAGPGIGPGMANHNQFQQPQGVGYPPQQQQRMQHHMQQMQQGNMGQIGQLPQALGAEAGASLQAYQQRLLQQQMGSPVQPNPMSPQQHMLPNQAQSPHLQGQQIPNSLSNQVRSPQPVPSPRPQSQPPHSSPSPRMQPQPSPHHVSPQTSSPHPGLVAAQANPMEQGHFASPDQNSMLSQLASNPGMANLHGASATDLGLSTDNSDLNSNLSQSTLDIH
Bromodomain-containing protein 2 (Homo sapiens), sequence (P25440 whole entry, looked up): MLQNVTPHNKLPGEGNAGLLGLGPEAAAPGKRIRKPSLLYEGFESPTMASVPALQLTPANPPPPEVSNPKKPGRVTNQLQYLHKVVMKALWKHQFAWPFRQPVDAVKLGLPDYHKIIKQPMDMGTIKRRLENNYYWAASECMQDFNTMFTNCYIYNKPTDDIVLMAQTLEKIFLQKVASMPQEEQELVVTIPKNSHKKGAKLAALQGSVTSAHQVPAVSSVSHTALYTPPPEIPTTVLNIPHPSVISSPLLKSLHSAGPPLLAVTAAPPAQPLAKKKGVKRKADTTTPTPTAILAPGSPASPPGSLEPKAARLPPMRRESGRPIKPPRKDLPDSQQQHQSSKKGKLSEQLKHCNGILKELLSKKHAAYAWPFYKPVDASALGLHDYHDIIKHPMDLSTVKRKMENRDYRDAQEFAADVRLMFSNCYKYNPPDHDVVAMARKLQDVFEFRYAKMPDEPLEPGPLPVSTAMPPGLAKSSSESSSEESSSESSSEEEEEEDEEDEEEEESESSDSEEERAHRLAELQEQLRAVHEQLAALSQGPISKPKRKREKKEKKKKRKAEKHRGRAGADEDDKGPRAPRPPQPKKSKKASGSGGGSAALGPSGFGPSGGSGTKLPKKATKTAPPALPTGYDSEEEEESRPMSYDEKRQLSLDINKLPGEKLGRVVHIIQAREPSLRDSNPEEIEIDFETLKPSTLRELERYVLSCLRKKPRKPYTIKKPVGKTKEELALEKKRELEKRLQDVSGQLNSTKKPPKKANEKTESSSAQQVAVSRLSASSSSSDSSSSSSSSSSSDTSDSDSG

C[C@@H]1C(=O)N(C)c2ccc(-c3nc(C(=O)N4CCN(C)CC4)nn3-c3ccc(Cl)cc3)cc2N1C1CCCC1
IC50 (MM1.S): 48.5 nM | IC50 [1]: 6.8 nM

Cc1ccc(-n2nc(C(=O)N3CCN(C(C)C)CC3)nc2-c2ccc3c(c2)N(C2CCCC2)[C@H](C)C(=O)N3C)cc1
IC50 (MM1.S): 125 nM | IC50 [1]: 4.8 nM

Cc1ccc(-n2nc(C(=O)N3C[C@@H](N)C4(CC4)C3)nc2-c2ccc3c(c2)N(C2CCCC2)[C@H](C)C(=O)N3C)cc1
IC50 (MM1.S): 43.5 nM | IC50 [1]: 6.1 nM

Cc1ccc(-n2nnnc2-c2ccc3c(c2)N(C2CCCC2)C(C)C(=O)N3C)cc1 (stereo not drawn)
IC50 (MM1.S): 1230 nM | IC50 [1]: 9.5 nM

Cc1sc2c(c1C)C(c1ccc(Cl)cc1)=N[C@@H](CC(=O)OC(C)(C)C)c1nnc(C)n1-2
Activity (Hep 3B2): Active | Activity (NCI-H1299): Active | Activity (A549): Active | Activity (NCI-H522): Active | Activity (HuTu80): Active | Activity (SK-OV-3): Active | Activity (MDA-MB-436): Active | Activity (BT-549): Active | Activity (RKO): Active | Activity (HT-29): Active | Activity (Homo sapiens): Active | Activity (MDA-MB-468): Active | Activity (AGS): Active | Activity (SW-620): Active | Activity (MV4-11): Active | Activity (KG-1): Active

Cc1ccc(-n2nc(C(=O)N3CCN4CCCC4C3)nc2-c2ccc3c(c2)N(C2CCCC2)[C@H](C)C(=O)N3C)cc1 (stereo partly drawn)
inhibition [2]: inactive | inhibition [3]: Active | inhibition activity call (active/inactive) [4]: Active | inhibition [5]: Active | inhibition [6]: Active | IC50 (MM1.S): 6.4 nM | IC50 [1]: 8.7 nM

Cc1ccc(-n2nc(C(=O)N3CCCN(C)CC3)nc2-c2ccc3c(c2)N(C2CCCC2)[C@H](C)C(=O)N3C)cc1
inhibition [2]: inactive | inhibition [3]: Active | inhibition activity call (active/inactive) [4]: Active | inhibition [5]: Active | inhibition [6]: Active | IC50 (MM1.S): 8 nM

Cc1ccc(-n2nc(C(=O)N3C[C@@H](NC(=O)OC(C)(C)C)C4(CC4)C3)nc2-c2ccc3c(c2)N(C2CCCC2)[C@H](C)C(=O)N3C)cc1
IC50 (MM1.S): 485 nM | IC50 [1]: 9.6 nM

C[C@@H]1C(=O)N(C)c2ccc(-c3nc(C(=O)N4CCN(C)CC4)nn3-c3ccccc3)cc2N1C1CCCC1
IC50 (MM1.S): 60.1 nM | IC50 [1]: 7.1 nM

Cc1ccc(-n2nnnc2-c2ccc3c(c2)N(C2CC2)C(C)C(=O)N3C)cc1 (stereo not drawn)
IC50 (MM1.S): 47.7 nM | IC50 [1]: 14.4 nM

Cc1ccc(-n2nc(C(=O)N(C)CCN(C)C)nc2-c2ccc3c(c2)N(C2CCCC2)[C@H](C)C(=O)N3C)cc1
inhibition [2]: inactive | inhibition [3]: Active | inhibition activity call (active/inactive) [4]: Active | inhibition [5]: Active | inhibition [6]: Active | IC50 (MM1.S): 16.2 nM | IC50 [1]: 7 nM

Cc1ccc(-n2nc(C(=O)N3C4CCC3CN(C)C4)nc2-c2ccc3c(c2)N(C2CCCC2)[C@H](C)C(=O)N3C)cc1
inhibition [2]: inactive | inhibition [3]: Active | inhibition activity call (active/inactive) [4]: Active | inhibition [5]: Active | inhibition [6]: Active | IC50 (MM1.S): 7.9 nM | IC50 [1]: 6.6 nM

Cc1ccc(N2C(=O)CSC2c2ccc3c(c2)N(C2CC2)C(C)C(=O)N3C)cc1 (stereo not drawn)
IC50 [1]: 142 nM

Cc1ccc(-n2nc(C(=O)N3CCC4(CCCC4)CC3)nc2-c2ccc3c(c2)N(C2CCCC2)[C@H](C)C(=O)N3C)cc1
IC50 (MM1.S): 2400 nM | IC50 [1]: 27.2 nM

Cc1ccc(-n2nc(C(=O)N3CCN(C4CC4)CC3)nc2-c2ccc3c(c2)N(C2CCCC2)[C@H](C)C(=O)N3C)cc1
IC50 (MM1.S): 87.5 nM | IC50 [1]: 5.9 nM

Cc1ccc(-n2nc(C(=O)N3CCN(C)CC3)nc2-c2ccc3c(c2)N(C2CCCC2)[C@H](C)C(=O)N3C)c(C)c1
IC50 (MM1.S): 17.8 nM | IC50 [1]: 4.5 nM

Cc1ccc(-n2nc(C(=O)N3CCN(C)CC3)nc2-c2ccc3c(c2)N(C2CCCC2)[C@H](C)C(=O)N3C)cc1F
inhibition [2]: inactive | half-life [7]: 90 min | inhibition [3]: Active | inhibition activity call (active/inactive) [4]: Active | AUC(0-t) [8]: 8150 ng·h/mL | inhibition [5]: Active | AUC(0-inf) [9]: 8360 ng·h/mL | inhibition [6]: Active | Cmax [10]: 4970 ng/mL | IC50 (MM1.S): 13 nM | Tmax [11]: 18 min | IC50 [1]: 4.2 nM

Cc1ccc(-n2nc(C(=O)N3CC4CCC(C3)N4C)nc2-c2ccc3c(c2)N(C2CCCC2)[C@H](C)C(=O)N3C)cc1
inhibition [2]: inactive | inhibition [3]: Active | inhibition activity call (active/inactive) [4]: Active | inhibition [5]: Active | inhibition [6]: Active | IC50 (MM1.S): 10.1 nM | IC50 [1]: 4.6 nM

CCN1CCN(C(=O)c2nc(-c3ccc4c(c3)N(C3CCCC3)[C@H](C)C(=O)N4C)n(-c3ccc(C)cc3)n2)CC1
IC50 (MM1.S): 25.1 nM | IC50 [1]: 5.8 nM

Cc1onc(-c2ccccc2)c1-c1ccc2c(c1)N(C1CCCC1)[C@H](C)C(=O)N2C
IC50 [1]: 100 nM

Cc1ccc(-n2nc(C(=O)N3CCC4(CCOC4)CC3)nc2-c2ccc3c(c2)N(C2CCCC2)[C@H](C)C(=O)N3C)cc1
IC50 (MM1.S): 485 nM | IC50 [1]: 7.9 nM
